Assay [1] deals with dengue virus type 2. Description: Antiviral activity against Dengue virus 2 infected in human BE(2)-C cells assessed as NS3 protein expression at 12.5 uM incubated for 48 hrs by Western blot analysis (reference value: 100%). It counts as functional. The gist of the method: (§1)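 BE(2)C neuroblastoma cells in RPMI 1640 with 10% FBS were infected with DENV-2 PL046 at MOI 0.1 for 48 h, without or with compound at increasing concentrations. NS3 was immunoblotted with actin as loading control. The NS3:actin densitometry ratio was expressed as % of the DMSO control. Mean ± SD of 3 independent experiments.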

Assay [2] relates to dengue virus type 2. Description: Antiviral activity against Dengue virus 2 infected in human BE(2)-C cells assessed as NS3 protein expression at 3.125 uM treated during 3 to 24 hrs post infection by Western blot analysis (reference value: 100%). It counts as functional. The gist of the method:
(§2)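 Time-of-addition design: BE(2)C cells were infected with DENV-2 or ZIKV at MOI 1. Compound at 3.125 or 6.25 μM was present either during adsorption (0–3 hpi) or afterward (3–24 hpi). Viral protein was immunoblotted against actin, with the ratio as % of the solvent control.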
A general note: A western blot detects proteins with antibodies after separation by electrophoresis.

For assay [3], the system named is dengue virus type 2. Put plainly: Antiviral activity against Dengue virus 2 infected in human BE(2)-C cells transfected with shCaMKIIalpha assessed as NS3 protein expression at 3.125 uM incubated for 48 hrs by Western blot analysis (reference value: 100%). It counts as functional.
In assay [4] the test system is Zika virus. Put plainly: Antiviral activity against Zika virus infected in human BE(2)-C cells assessed as reduction in viral entry at 3.125 to 6.25 uM incubated for 90 mins by plaque-forming assay. It counts as functional, organism-based. The gist of the method:
(§3)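 Virus entry: BE(2)C cells were incubated with DENV-2 or ZIKV for 90 min at 4 °C and washed cold. Cells were then treated with 3.125 or 6.25 μM compound at 37 °C for 1 h. Non-internalized virus was inactivated with 0.1 M glycine, pH 3, for 5 min. Cells were lysed by needle passage, and internalized virus was titrated by plaque assay. Mean ± SD, n = 3.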

For assay [5], the system named is Zika virus. Put plainly: Antiviral activity against Zika virus infected in human BE(2)-C cells assessed as reduction in viral entry at 3.125 to 6.25 uM incubated for 90 mins by plaque-forming assay relative to control. It counts as functional. Set-up: scale not given: the % may be the effect or the level left. The gist of the method:
as §3

Assay [6] concerns dengue virus type 2. Put plainly: Antiviral activity against Dengue virus 2 infected in human BE(2)-C cells transfected with shLacZ assessed as NS3 protein expression at 6.25 uM incubated for 48 hrs by Western blot analysis (reference value: 100%). It counts as functional.
In assay [7] the test system is dengue virus type 2. Description: Antiviral activity against Dengue virus 2 infected in human HMC3 cells assessed as reduction in NS3 protein expression at 1.56 to 12.5 uM incubated for 24 hrs by immunofluorescence microscopy. It counts as functional, organism-based.
In assay [8] the test system is Zika virus. Description: Antiviral activity against Zika virus infected in human BE(2)-C cells assessed as NS3 protein expression at 6.25 uM treated during 3 to 24 hrs post infection by Western blot analysis (reference value: 100%). It counts as functional. The gist of the method: as §2
The test system of assay [9] is Zika virus. Put plainly: Antiviral activity against Zika virus infected in human BE(2)-C cells transfected with shCaMKIIalpha assessed as NS3 protein expression at 6.25 uM incubated for 48 hrs by Western blot analysis (reference value: 100%). It counts as functional.
Assay [10] deals with dengue virus type 2. Put plainly: Antiviral activity against DENV-2 NGC-N infected in Stat1-/- mouse assessed as improvement in overall mouse survival at 4 mg/kg, po dosed 8 hrs after infection and ending at day 6 after infection (8 hrs delay) relative to control. It counts as functional.
Assay [11] deals with Zika virus. Put plainly: Antiviral activity against Zika virus infected in human BE(2)-C cells assessed as NS3 protein expression at 6.25 uM incubated for 48 hrs by Western blot analysis (reference value: 100%). It counts as functional. The gist of the method: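 BE(2)C cells were infected with ZIKV PRVABC59 at MOI 0.1 for 48 h, with or without compound at increasing concentrations. Viral protein was immunoblotted with actin as loading control. The band-density ratio was given as % of the solvent control. Mean ± SD, 3 independent experiments.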

Assay [12] relates to Zika virus. Description: Antiviral activity against Zika virus infected in human HMC3 cells assessed as reduction in viral progeny production at 1.56 to 12.5 uM incubated for 48 hrs by Virus titer assay. It counts as functional, organism-based. The gist of the method:
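HMC3 microglia were grown in MEM with 10% FBS and infected with ZIKV PRVABC59 (MOI 0.1) for 48 h at the specified concentrations. Viral protein was read by immunofluorescence with Hoechst nuclear stain. Infectious progeny was titred by plaque assay on Vero cells (log PFU/mL). DMSO served as the solvent control.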

Assay [13] deals with dengue virus type 2. Put plainly: Antiviral activity against Dengue virus 2 infected in human BE(2)-C cells assessed as NS3 protein expression at 0.39 uM incubated for 48 hrs by Western blot analysis (reference value: 100%). It counts as functional. The gist of the method:
as §1

Assay [14] deals with dengue virus type 2. As to conditions: 3.125 to 6.25 uM.
In assay [15] the test system is Zika virus. Description: Antiviral activity against Zika virus infected in Stat1-/- mouse assessed as delay in virus-induced mouse mortality at 4 mg/kg/day, po dosed immediately following viral infection followed by daily dosing for 6 days (reference value: 13 days). It counts as functional, organism-based.
Assay [16] relates to Zika virus. Description: Antiviral activity against Zika virus infected in Stat1-/- mouse assessed as improvement in overall mouse survival at 4 to 8 mg/kg, po dosed 8 hrs after infection and ending at day 6 after infection (8 hrs delay) relative to control. It counts as functional, organism-based. The gist of the method:
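Stat1-/- mice, 6 weeks old, infected sc in the footpad with 5x10⁴ PFU of ZIKV PRVABC59. Oral dosing at 4 or 8 mg/kg/day, or PBS, started 8 h post-infection and ran daily up to day 6; n = 5. Survival was monitored for 12 d, with T50 by log-rank test.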

The subject of assay [17] is Zika virus. Description: Antiviral activity against Zika virus infected in human BE(2)-C cells transfected with shLacZ assessed as NS3 protein expression at 3.125 uM incubated for 48 hrs by Western blot analysis (reference value: 100%). It counts as functional.
Assay [18] has as its system dengue virus type 2. Description: Antiviral activity against DENV-2 NGC-N infected in Stat1-/- mouse assessed as effect on overall mouse survival at 2 to 8 mg/kg/day, po dosed immediately following viral infection followed by daily dosing for 6 days. It counts as functional, organism-based.
Assay [19] relates to dengue virus type 2. Description: Antiviral activity against Dengue virus 2 infected in human BE(2)-C cells assessed as reduction in viral entry at 3.125 to 6.25 uM incubated for 90 mins by plaque-forming assay. It counts as functional, organism-based. The gist of the method: as §3
In assay [20] the test system is Zika virus. Description: Antiviral activity against Zika virus infected in human HMC3 cells assessed as reduction in NS3 protein expression at 1.56 to 12.5 uM incubated for 24 hrs by immunofluorescence microscopy. It counts as functional, organism-based.
Assay [21] has as its system dengue virus type 2. Description: Antiviral activity against DENV-2 NGC-N infected in Stat1-/- mouse assessed as overall mouse survival at 8 mg/kg, po dosed immediately following viral infection followed by daily dosing for 6 days (reference value: 0%). It counts as functional. The following applies: 144 h.
The subject of assay [22] is dengue virus type 2. Description: Antiviral activity against Dengue virus 2 infected in human BE(2)-C cells assessed as reduction in viral entry at 3.125 to 6.25 uM incubated for 90 mins by plaque-forming assay relative to control. It counts as functional. More on the design: scale not given: the % may be the effect or the level left. The gist of the method: as §3
Assay [23] concerns dengue virus type 2. Put plainly: Antiviral activity against Dengue virus 2 infected in human BE(2)-C cells assessed as NS3 protein expression at 1.56 uM incubated for 48 hrs by Western blot analysis (reference value: 100%). It counts as functional. The gist of the method: as §1
Assay [24] has as its system Zika virus. Description: Antiviral activity against Zika virus infected in human BE(2)-C cells assessed as NS3 protein expression at 3.125 uM treated during 3 to 24 hrs post infection by Western blot analysis (reference value: 100%). It counts as functional. The gist of the method:
as §2

Molecules are shown by their SMILES. Active and inactive are the calls of the source. No cut-off for these calls is given here.

Consider `COc1ccc(S(=O)(=O)N(CCCC(=O)C2CCCCCC2)c2ccccc2)cc1`, for which the Activity with dengue virus type 2 [1] was 5.1%; with dengue virus type 2 [2] it was 78.3%; in the assay on dengue virus type 2 [3], 95.1%; with Zika virus [4], “Dose-dependent effect”; in the assay on Zika virus [5], 80%; in the assay with dengue virus type 2 [6] it was 34.6%. In addition, the Activity in the assay with Zika virus [8] was determined as 79.5%; in the assay on Zika virus [9], 89.1%; in the assay with dengue virus type 2 [10] it was 40%; with Zika virus [11], 4.1%; in the assay with dengue virus type 2 [13], 90.8%; in the assay with Zika virus [17], 102%. Besides, the Activity entry is “Dose-dependent effect” in the assay with dengue virus type 2 [19], “<=70%” in the assay on dengue virus type 2 [22], 75.2% in the assay on dengue virus type 2 [23] and 97.2% with Zika virus [24]. Moreover, the result in the assay with dengue virus type 2 [7], in the assay with Zika virus [12] and in the assay on Zika virus [20] was Active. Moreover, the inhibition result in the assay on dengue virus type 2 [14] was “inactive”. Besides, the outcome in the assay with Zika virus [15], with Zika virus [16] and in the assay with dengue virus type 2 [18] was inactive. In addition, the survival at 8 mg/kg in the assay with dengue virus type 2 [21] was 60%.

These data come from ChEMBL document CHEMBL4376891, “Benzenesulfonamide Derivatives as Calcium/Calmodulin-Dependent Protein Kinase Inhibitors and Antiviral Agents against Dengue and Zika Virus Infections” (J Med Chem, 2020).
